How the values were obtained:
[1] = species on record: Homo sapiens; assay: Ability to block Glycoprotein IIb-IIIa was measured by inhibiting ADP induced human platelet aggregation (5 uM); assay type: functional
[2] = biological target: Integrin alpha-IIb/beta-3 (Homo sapiens, UniProt P05106+P08514); assay: Concentration required to reduce binding of fibrinogen to purified Fibrinogen Receptor by 50% using ELISA; assay type: protein-complex assay
Summary of the method: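 ELISA of fibrinogen binding to immobilized purified human platelet GPIIb-IIIa; biotinylated fibrinogen detected with alkaline phosphatase-labeled goat antibiotin and p-nitrophenol phosphate substrate; IC50 as inhibition of fibrinogen binding.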

Sequence of Integrin alpha-IIb/beta-3 (P05106 27-788 limits assumed): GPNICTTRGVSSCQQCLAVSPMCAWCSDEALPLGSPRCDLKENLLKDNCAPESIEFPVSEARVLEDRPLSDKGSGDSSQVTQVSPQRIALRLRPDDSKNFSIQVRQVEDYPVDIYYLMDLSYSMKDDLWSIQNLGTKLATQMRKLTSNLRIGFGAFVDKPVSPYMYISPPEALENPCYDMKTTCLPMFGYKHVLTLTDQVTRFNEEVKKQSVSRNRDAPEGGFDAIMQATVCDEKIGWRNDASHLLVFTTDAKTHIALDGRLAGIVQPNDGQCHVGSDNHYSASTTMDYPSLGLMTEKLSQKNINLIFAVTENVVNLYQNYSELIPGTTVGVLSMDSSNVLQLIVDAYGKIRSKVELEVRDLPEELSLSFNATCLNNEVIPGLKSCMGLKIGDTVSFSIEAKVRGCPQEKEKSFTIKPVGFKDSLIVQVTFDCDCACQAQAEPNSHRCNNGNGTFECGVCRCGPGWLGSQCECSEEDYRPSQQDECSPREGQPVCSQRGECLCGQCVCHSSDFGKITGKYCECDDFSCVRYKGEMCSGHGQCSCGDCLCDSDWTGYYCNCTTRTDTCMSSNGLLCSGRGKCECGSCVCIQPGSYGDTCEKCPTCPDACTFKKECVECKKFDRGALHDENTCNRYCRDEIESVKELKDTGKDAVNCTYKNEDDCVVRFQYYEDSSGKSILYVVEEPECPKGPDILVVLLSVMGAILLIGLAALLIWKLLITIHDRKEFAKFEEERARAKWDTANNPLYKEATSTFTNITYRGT
Sequence of Integrin alpha-IIb/beta-3 (P08514 32-887 limits assumed): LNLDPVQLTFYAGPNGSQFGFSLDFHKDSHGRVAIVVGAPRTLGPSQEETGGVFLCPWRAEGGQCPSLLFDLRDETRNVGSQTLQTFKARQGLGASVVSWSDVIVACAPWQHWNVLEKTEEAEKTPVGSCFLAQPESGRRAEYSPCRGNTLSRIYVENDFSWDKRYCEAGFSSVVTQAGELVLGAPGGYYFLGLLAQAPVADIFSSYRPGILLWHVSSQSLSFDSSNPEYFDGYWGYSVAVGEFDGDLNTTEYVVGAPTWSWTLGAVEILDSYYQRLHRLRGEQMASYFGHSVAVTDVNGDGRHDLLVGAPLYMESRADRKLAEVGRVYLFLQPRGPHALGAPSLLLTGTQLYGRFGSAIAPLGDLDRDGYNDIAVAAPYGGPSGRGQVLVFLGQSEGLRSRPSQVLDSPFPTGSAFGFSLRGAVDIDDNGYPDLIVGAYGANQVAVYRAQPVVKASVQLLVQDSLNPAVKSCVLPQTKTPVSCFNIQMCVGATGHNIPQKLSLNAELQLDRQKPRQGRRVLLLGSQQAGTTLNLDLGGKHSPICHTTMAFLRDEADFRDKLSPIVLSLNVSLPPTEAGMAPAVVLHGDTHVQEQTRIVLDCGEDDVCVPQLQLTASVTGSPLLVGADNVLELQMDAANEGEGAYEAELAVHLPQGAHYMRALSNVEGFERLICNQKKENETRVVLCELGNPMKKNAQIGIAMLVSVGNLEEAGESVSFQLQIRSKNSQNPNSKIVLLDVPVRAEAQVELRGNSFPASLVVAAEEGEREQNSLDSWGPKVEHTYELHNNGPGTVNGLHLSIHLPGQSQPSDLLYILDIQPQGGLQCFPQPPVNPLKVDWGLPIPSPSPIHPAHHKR
Sequence of Integrin alpha-IIb/beta-3 (P08514 891-1039 limits assumed): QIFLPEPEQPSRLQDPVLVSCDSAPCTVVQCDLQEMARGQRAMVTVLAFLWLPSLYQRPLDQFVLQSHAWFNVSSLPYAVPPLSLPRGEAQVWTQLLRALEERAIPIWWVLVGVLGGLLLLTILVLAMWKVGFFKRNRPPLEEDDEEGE

Row | Structure (SMILES) | IC50 [1] [nM] | IC50 [2] [µM]
1 | N=C(N)c1ccc(COc2ccc3c(c2)CCN(CC(=O)O)C3=O)cc1 | 30000 | –
2 | N=C(N)c1ccc(CCc2ccc3c(c2)CCN(CC(=O)O)C3=O)cc1 | 1200 | –
3 | NCCCCOc1ccc2c(c1)CCN(CC(=O)O)C2=O | – | 18
4 | N=C(N)c1ccc(/C=C\c2ccc3c(c2)CCN(CC(=O)O)C3=O)cc1 | 5700 | 0.29
5 | NCCCCCOc1ccc2c(c1)CCN(CC(=O)O)C2=O | – | 28
6 | NCc1cccc(COc2ccc3c(c2)CCN(CC(=O)O)C3=O)c1 | – | 77
7 | N=C(N)NCCCCCCOc1ccc2c(c1)CCN(CC(=O)O)C2=O | – | 12
8 | O=C(O)CN1CCc2cc(OCCC3CCNCC3)ccc2C1=O | – | 11
9 | N=C(N)c1ccc(COc2ccc3c(c2)C(=O)N(CC(=O)O)CC3)cc1 | – | 4
10 | N=C(N)NCCCOc1ccc2c(c1)CCN(CC(=O)O)C2=O | – | 44
11 | N=C(N)c1ccc(NC(=O)c2ccc3c(c2)CCN(CC(=O)O)C3=O)cc1 | 560 | 0.076
12 | NCCCOc1ccc2c(c1)CCN(CC(=O)O)C2=O | – | 48
13 | NCCCCCCOc1ccc2c(c1)CCN(CC(=O)O)C2=O | – | 19
14 | N=C(N)c1ccc(/C=C/c2ccc3c(c2)CCN(CC(=O)O)C3=O)cc1 | 340 | 0.048
15 | N=C(N)NCc1cccc(COc2ccc3c(c2)CCN(CC(=O)O)C3=O)c1 | – | 14
16 | N=C(N)c1ccc(CCOc2ccc3c(c2)CCN(CC(=O)O)C3=O)cc1 | – | 6
17 | N=C(N)c1ccc(C#Cc2ccc3c(c2)CCN(CC(=O)O)C3=O)cc1 | 520 | 0.033

Second part, the compound after the results:

Row | IC50 [1] [nM] | IC50 [2] [µM] | Structure (SMILES)
18 | – | 4 | N=C(N)NCc1ccc(COc2ccc3c(c2)CCN(CC(=O)O)C3=O)cc1
19 | 90 | 0.003 | N=C(N)c1ccc(C(=O)Nc2ccc3c(c2)CCN(CC(=O)O)C3=O)cc1
20 | – | 6 | O=C(O)CN1CCc2cc(OCCCC3CCNCC3)ccc2C1=O
21 | – | 12 | NCc1ccc(COc2ccc3c(c2)CCN(CC(=O)O)C3=O)cc1
22 | 9800 | 1.8 | O=C(O)CN1CCc2cc(OCCCCC3CCNCC3)ccc2C1=O
23 | – | < 100 | N=C(N)NCCCOc1ccc2c(c1)C(=O)N(CC(=O)O)CC2
24 | – | 46 | N=C(N)NCCCCOc1ccc2c(c1)C(=O)N(CC(=O)O)CC2
25 | – | 10 | N=C(N)NCCCCOc1ccc2c(c1)CCN(CC(=O)O)C2=O
26 | – | 55 | O=C(O)CN1CCc2cc(OCC3CCNCC3)ccc2C1=O
